Calb FLC = C. albicans growth modulation with fluconazole; C. albicans CaCi-2 (fluconazole-resistant clinical isolate) + fluconazole, Alamar Blue growth, 48 h; growth inhibition, % (no concentration beside the values); 0.57% of 300,000 active; AID 1979;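 active = growth inhibition above about 58% in most replicates, limit read from the data, passing the limit was not always enough; inconclusive = exactly half the replicates above a set limit; inactive = most replicates below a set limit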;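 also: all wells also contain fluconazole at 8 µg/ml as a sub-toxic cotreatment; 0% = median of DMSO wells and 100% = median of geldanamycin control wells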
UCH37 inh = human UCH37 deubiquitinating enzyme inhibition | purified proteasome/UCH37, Ub-AMC cleavage fluorescence | inhibition, % (test concentration not listed) | 0.33% of 330,000 active;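 active = mean inhibition over replicate wells above about 20%, limit read from the data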;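 also: 0% = compound-free wells with enzyme and 100% = wells lacking proteasome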
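Material: human UCH37 enzyme supplied as purified proteasome complex. Measure: % inhibition of Ub-AMC cleavage fluorescence. Medium: pH 7.4 Tris-HCl (50 mM) with ovalbumin, ATP-MgCl2, DTT. Times: 30 min preincubation with enzyme, 25 min cleavage at room temperature. Detection: AMC fluorescence intensity at 355/460 nm.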
ATG4B inhibitor = ATG4B (human) cysteine protease inhibition; ATG4B cleavage of LC3-PLA2, NBD-HPC fluorescence, 1 h; AID 504462; inhibition, % at 8.33 µM; Q9Y4P1; 0.51% of 340,000 active; in the data active = inhibition above about 40%
Target sequence (Q9Y4P1 whole entry, looked up): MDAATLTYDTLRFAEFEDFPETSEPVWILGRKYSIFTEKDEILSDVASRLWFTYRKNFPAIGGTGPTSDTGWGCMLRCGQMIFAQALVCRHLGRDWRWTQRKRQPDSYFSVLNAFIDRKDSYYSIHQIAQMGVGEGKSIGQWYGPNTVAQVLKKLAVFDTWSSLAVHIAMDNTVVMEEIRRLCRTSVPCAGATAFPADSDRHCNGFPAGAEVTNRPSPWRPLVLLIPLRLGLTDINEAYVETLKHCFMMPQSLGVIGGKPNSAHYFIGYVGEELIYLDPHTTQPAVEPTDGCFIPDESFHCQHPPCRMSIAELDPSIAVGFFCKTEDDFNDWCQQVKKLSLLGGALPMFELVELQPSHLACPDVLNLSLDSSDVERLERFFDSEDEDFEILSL
NLRP3 yeast inh = inhibitors of NALP3 inflammasome in yeast; AID 2825; Yeast reconstituted NLRP3/ASC/caspase-1, beta-gal luminescence, 24 h; 0.39% of 330,000 active; inhibition, % at 10 µM;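 active = inhibition of 50% or more; inactive = inhibition below 50%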;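 also: plate controls were induced DMSO wells for no effect and uninduced yeast grown without galactose for full effect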
ALR H2O2 inh = inhibitors of human sulfhydryl oxidase ALR | P55789 | purified ALR, DTT oxidation, H2O2 HRP-luminol luminescence | inhibition, % (no concentration beside the values) | 3.8% of 290,000 active;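 active = mean replicate inhibition above about 79%, with every replicate also reaching it, limit read from the data; inconclusive = only one of the two criteria met; inactive = mean below limit and not every replicate reaching it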
Target sequence (P55789 whole entry, looked up): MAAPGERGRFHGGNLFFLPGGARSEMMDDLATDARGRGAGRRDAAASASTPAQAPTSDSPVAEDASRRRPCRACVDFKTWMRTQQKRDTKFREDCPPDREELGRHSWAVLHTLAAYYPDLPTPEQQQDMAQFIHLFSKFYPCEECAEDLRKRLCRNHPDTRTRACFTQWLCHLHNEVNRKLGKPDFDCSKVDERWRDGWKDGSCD
NALP1 yeast inh = inhibitors of NALP1 inflammasome in yeast. S. cerevisiae NALP1/ASC/caspase-1 growth, X-gal OD620, 72 h. inhibition, % at 10 µM. 0.61% of 280,000 active. AID 2071; in the data active = inhibition mostly above about 24%, no sharp cut-off; inactive = mostly below about 32%
Starred values were filed as active, the others as inactive; i = inactive; u = inconclusive; x = not tested or not shown. An excerpt weighted towards active compounds, which were near 4.8% of everything screened.

SMILES	Calb FLC	UCH37 inh	ATG4B inhibitor	NLRP3 yeast inh	ALR H2O2 inh	NALP1 yeast inh
CC1(C)N([O-])c2cc([N+](=O)[O-])ccc2[N+]1=O	x	57*	-2	16	47	-6
O=C(CSc1nnnn1-c1ccc(F)cc1)c1ccc(O)c(O)c1	8	5	-7	x	98*	8
CSC(=NC#N)N1CCN(c2c(C)cccc2C)CC1	-8	-1	25	31	-3	12
O=C(O)CCC(=NNC(=O)c1ccccc1Br)c1ccccc1	x	3	x	x	x	x
COc1ccc(-c2nnc(Nc3nc4c(OC)cccc4s3)o2)cc1	-6	-130	-14	x	4	-9
CCC(C)Nc1nc2c(c(=O)n(C)c(=O)n2C)n1Cc1cccc(C)c1 (stereo not given)	-9	3	3	9	97*	-49
CC1Oc2ccccc2C=C1C=NNC(=O)c1ccccc1 (stereo not given)	x	-14	x	x	x	x
O=C(O)Cn1cc(C(=S)N2CCCCC2)c2ccccc21	-28	8	-4	21	91*	10
Cc1ccc([N+](=O)[O-])cc1C=NNc1nnnn1-c1ccccc1	x	1	x	x	x	x
COc1cc(/C=N/NC(=O)c2cccc(N3CCCC3=O)c2)ccc1O	8	x	0	-14	100*	-9
COC(=O)c1ccc(C2C(C(=O)c3ccco3)=C(O)C(=O)N2c2cc(C)on2)cc1 (stereo not given)	3	12	-5	12	18	13
NC(=O)NC(=O)COC(=O)c1ccc(Cl)c(S(=O)(=O)N(Cc2ccccc2)c2ccc(Cl)cc2)c1	45	2	24	13	-6	42
CCCc1nnc(NC(=O)c2cc3ccccc3oc2=O)s1	6	3	-6	4	-17	40*
COc1ccc(CNC(=O)CN2CCN(S(=O)(=O)c3cccs3)CC2)cc1OC	-8	-1	-12	-4	9	35*
O=[N+]([O-])c1ccc(-c2ccc(C=Nn3cnnc3)o2)c(Br)c1	x	8	x	x	x	x
O=C(c1ccc2c(c1)OCO2)N1CCC2(CC1)Oc1ccc(F)cc1C(=O)C21CC(c2cccnc2)=NO1 (stereo not given)	77*	0	-2	-7	-4	4
CN(C)C=Nc1sc2c(c1C#N)CCCC2	x	20	x	x	x	x
O=C(Cn1cnc([N+](=O)[O-])n1)NN=Cc1cccc(Cl)c1	x	2	x	x	x	x
Cc1ccc(C(C)C)cc1OCC(=O)NN=Cc1ccc2c(c1)OCCO2	x	4	x	x	x	x
Cc1ccc(-c2csc(CC(N)=O)n2)cc1	u	-1	7	18	91*	-18
CCC(C)[C@@H](N)C(=O)NN=Cc1cccc2nccnc12 (stereo not given in full)	x	4	x	x	x	x
CN(C)CCCn1c(SCC(=O)N2c3ccccc3Sc3ccccc32)nc2ccccc2c1=O	-1	9	26	x	97*	30
COc1cc(/C=N/NC(=O)c2ccc(O)cc2)ccc1Oc1ccc([N+](=O)[O-])cn1	-2	x	-7	5	92*	18
C=CCn1c(OCc2ccccc2)n[nH]c1=S	0	1	5	26	96*	6
O=Cc1ccc(O)c(O)c1	x	6	-5	16	99*	10
SMILES	Calb FLC	UCH37 inh	ATG4B inhibitor	NLRP3 yeast inh	ALR H2O2 inh	NALP1 yeast inh
N#C/C(=C\c1cc2ccccc2nc1N1CCCCC1)C(N)=O	x	1	3	x	93*	28
N/C(=N\OC(=O)Cc1ccc([N+](=O)[O-])cc1)c1ccc([N+](=O)[O-])cc1	-10	x	0	19	97*	14
CCCCn1c(NS(=O)(=O)c2ccccc2)c(S(=O)(=O)c2ccc(C)cc2)c2nc3ccccc3nc21	2	-463	75*	x	18	8
Cc1ccc(C(=O)N2CC3(C)CN(C(=O)c4ccc(C)cc4)CC(C)(C2)C3=O)cc1	8	1	-2	6	x	27
Cc1ccc(SCC(=O)NC2CCS(=O)(=O)C2)cc1C (stereo not given)	x	0	-6	16	99*	x
CCOc1cc(CNc2ccc(N3CCN(C(C)=O)CC3)cc2)cc(Br)c1OC	-10	2	-2	14	x	39
COc1ccc(Br)cc1C=Nn1c(-c2ccccc2)n[nH]c1=S	x	4	x	x	x	x
Cc1cc(NC(=O)CSc2nnc(CNc3ccc(F)cc3)n2C2CCCCC2)no1	28	2	3	3	x	8
O=[N+]([O-])c1cc(C=NN2CCOCC2)cs1	x	7	x	x	x	x
Cc1ccc(-c2nn(CCC(=O)O)cc2/C=C\C(=O)c2ccc(Br)cc2)cc1	u	8	11	20	97*	-6
Cc1cc2[nH]c(=O)c(=O)[nH]c2cc1S(=O)(=O)N1CCN(c2ccccc2)CC1	0	1	6	6	97*	14
CCc1nn(CC(=O)Nc2ccc(Br)c(C)c2)c(=N)s1	36	5	-8	17	99*	-15
COc1ccc(O)c(CNc2ccccc2F)c1	-3	3	-5	26	99*	-3
O=C(O)CCCCCn1c(SCC(=O)c2ccc(O)c(O)c2)nc2ccsc2c1=O	-9	11	-6	4	99*	23
CCCc1cc(C(=O)NN=Cc2ccc(CC)s2)c2ccccc2n1	x	-3	x	x	x	x
COc1cccc(CNc2nc3ccccc3n2CCN2CCCCC2)c1OC	x	6	0	11	99*	17
COc1ccc(NCC(=O)NN=Cc2c(C)nn(Cc3ccccc3)c2Cl)cc1	x	3	x	x	x	x
CCCCCCCC(=O)NN=Cc1ccc([N+](=O)[O-])o1	x	5	x	x	x	x
CCC12CN3CCN(CC(C3)C1=NNC(=O)c1ccc(Cl)cc1)C2	x	2	x	x	x	x
O=C(c1cccs1)N1CCc2ccccc21	-19	5	11	15	-3	25
CC(=O)Oc1ccccc1C(=O)Oc1ccc(C=Nn2cnnc2)cc1	x	4	x	x	x	x
CN(C)S(=O)(=O)Oc1cccc(C(=O)Nc2ccc(Cl)c(Cl)c2)c1	92*	6	-13	-3	-4	15
Nc1nonc1-n1nnc(C(=O)NN=Cc2ccccc2Cl)c1-c1ccc2c(c1)OCO2	x	-16	x	x	x	x
Cc1oc(-c2ccc(F)cc2)cc1-c1nn2c(-c3ccoc3C)nnc2s1	-3	6	27	11	97*	6
Cn1c(=O)[nH]c(=O)c2c1nc(N1CCCC1)n2CCCSc1nc2ccccc2o1	8	2	-13	-3	5	8
SMILES	Calb FLC	UCH37 inh	ATG4B inhibitor	NLRP3 yeast inh	ALR H2O2 inh	NALP1 yeast inh
O=C(CSc1nccn1-c1cccc(Cl)c1)Nc1ccc2c(c1)OCCO2	-14	4	11	22	99*	3
COc1ccc(C=NNc2nc(C)cc(=O)[nH]2)cc1OC	x	7	x	x	x	x
CC(C(=O)Nc1ccccc1)C(=O)Nc1ccccc1	17	3	-5	17	6	12
COc1ccc(C=NNC(=O)c2ccccc2F)cc1COc1ccc(F)cc1	x	-3	x	x	x	x
C=CCOc1ccc(/C=C/C(=O)OCC(=O)N2CCN(C(C)=O)CC2)cc1	x	2	4	14	0	x
CCCCCOc1ccc(Br)cc1/C(C)=N/NC1=NCCN1	15	x	1	34	-3	83*
COc1cc(/C=C2/SC(=S)N(CC(=O)O)C2=O)ccc1OC(=O)c1cccs1	-6	14	0	28	x	x
COc1ccccc1N1CCN(N=Cc2ccccc2C(=O)O)CC1	x	6	x	x	x	x
